Legend:
[1] = Half life in human plasma at 10 uM up to 360 mins by LC-MS/MS analysis; format: ADME, cell-free
In short: (§1)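 Plasma incubated in duplicate at 37 °C with 10 µM test compound (1% methanol; from 1 mM methanol stock). Samples taken at 0, 15, 30, 60, 120, 240 and 360 min and quenched with 9 volumes of ice-cold methanol containing 500 nM internal standard, then centrifuged. Analyte/IS area ratios were quantified by LC-MS/MS as % remaining versus T0. t1/2 = −0.693/k, with k from the slope of log % remaining versus time.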

[2] = Half life in rat plasma at 10 uM up to 360 mins by LC-MS/MS analysis; format: ADME, cell-free; in short: as §1
[3] = test system: Plasma; experiment: Stability in rat plasma at 10 uM up to 360 mins in presence of EDTA by LC-MS/MS analysis; format: ADME, cell-free; settings: 6 h
In short: (§2)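 Rat plasma incubated in duplicate at 37 °C with 10 µM test compound (1% methanol), plus either 1 mM DTNB (11) or 0.5 mM EDTA (12). Duplicate controls used methanol in place of the inhibitor. Samples taken from 0 to 360 min and quenched with 9 volumes of cold methanol containing internal standard. Remaining compound measured by LC-MS/MS relative to T0.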

[4] = target: T1, Liver carboxylesterase 1 (Mus musculus, UniProt Q8VCC2); experiment: Drug metabolism assessed as mouse CES1-mediated compound hydrolysis after 6 hrs; format: ADME
T1 sequence (Q8VCC2 whole entry): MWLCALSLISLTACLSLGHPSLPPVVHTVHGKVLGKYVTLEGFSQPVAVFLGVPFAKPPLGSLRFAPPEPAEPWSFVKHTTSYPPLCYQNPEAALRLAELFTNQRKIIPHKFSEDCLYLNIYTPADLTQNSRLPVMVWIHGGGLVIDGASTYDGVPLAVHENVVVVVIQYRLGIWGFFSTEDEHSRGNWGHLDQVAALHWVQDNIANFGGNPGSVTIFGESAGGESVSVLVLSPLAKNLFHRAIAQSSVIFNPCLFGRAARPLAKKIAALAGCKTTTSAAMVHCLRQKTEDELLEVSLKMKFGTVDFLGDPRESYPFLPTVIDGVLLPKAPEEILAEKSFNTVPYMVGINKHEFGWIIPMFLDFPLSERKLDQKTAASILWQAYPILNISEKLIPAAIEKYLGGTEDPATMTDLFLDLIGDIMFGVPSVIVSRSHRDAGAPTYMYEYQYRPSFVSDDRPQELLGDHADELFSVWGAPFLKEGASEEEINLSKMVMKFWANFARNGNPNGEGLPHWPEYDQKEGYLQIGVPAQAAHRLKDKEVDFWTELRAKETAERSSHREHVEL

[5] = target: T2, Liver carboxylesterase 1 (Homo sapiens, UniProt P23141); experiment: Drug metabolism assessed as human CES1-mediated compound hydrolysis after 6 hrs; format: ADME
T2 sequence (P23141 whole entry): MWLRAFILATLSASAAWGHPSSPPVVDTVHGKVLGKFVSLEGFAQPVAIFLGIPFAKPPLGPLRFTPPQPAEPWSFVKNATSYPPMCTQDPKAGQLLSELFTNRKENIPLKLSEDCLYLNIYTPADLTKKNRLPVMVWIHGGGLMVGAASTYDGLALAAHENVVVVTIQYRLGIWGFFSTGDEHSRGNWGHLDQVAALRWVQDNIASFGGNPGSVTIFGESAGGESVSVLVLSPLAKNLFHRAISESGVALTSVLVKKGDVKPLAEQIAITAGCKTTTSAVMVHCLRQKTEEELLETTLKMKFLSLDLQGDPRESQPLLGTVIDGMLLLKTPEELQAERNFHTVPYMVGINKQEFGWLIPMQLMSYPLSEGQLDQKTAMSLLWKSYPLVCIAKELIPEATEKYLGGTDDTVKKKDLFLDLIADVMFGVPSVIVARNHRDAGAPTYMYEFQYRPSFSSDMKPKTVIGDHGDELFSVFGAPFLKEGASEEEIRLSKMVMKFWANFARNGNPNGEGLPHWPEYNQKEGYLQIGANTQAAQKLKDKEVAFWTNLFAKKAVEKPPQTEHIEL

[6] = Half life in rat intestinal microsomes at 1 uM up to 120 mins by LC-MS/MS analysis; format: ADME, Intestine, Microsome
In short: (§3)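 Run under non-oxidative conditions, in duplicate at 37 °C: 1 µM test compound (1% methanol) with 1 mg/mL rat liver or rat intestinal microsomal protein. Samples taken at 0, 15, 30, 60 and 120 min and quenched with 4 volumes of cold methanol or acetonitrile containing 200 nM internal standard. Triplicate controls used denatured microsomes. LC-MS/MS gave % remaining versus T0; t1/2 = −0.693/k.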

[7] = Half life in rat liver microsomes at 1 uM up to 120 mins by LC-MS/MS analysis; format: ADME, microsome; in short: as §3
[8] = test system: Plasma; experiment: Stability in rat plasma at 10 uM up to 360 mins in presence of DTNB by LC-MS/MS analysis; format: ADME, cell-free; settings: 6 h; in short: as §2
[9] = Half life in human liver microsomes at 10 uM up to 120 mins by LC-MS/MS analysis; format: ADME, microsome

half-life at 10 µM [1] [h]	half-life at 10 µM [2] [h]	Stability [3]	Structure (SMILES)	also measured
		Unstable	O=C(CCc1ccccc1)NO	half-life at 1 µM [6]: > 6 h; Drug metabolism [4]: Metabolite_Detected; half-life at 1 µM [7]: 0.25 h; Drug metabolism [5]: Metabolite_Detected
> 6	> 6		CC(CCc1ccccc1)C(=O)NO (centres undefined)	
> 6	0.9 to 0.93	Unstable	O=C(CCCCc1ccccc1)NO	
> 6	> 6		O=C(/C=C/c1ccc(S(=O)(=O)Nc2ccccc2)cc1)NO	
> 6	> 6		O=C(CC(=O)NCc1ccc(F)cc1)NO	
> 6	> 6		O=C(C=C(c1ccccc1)c1ccccc1)NO	Drug metabolism [4]: Metabolite_Detected; Drug metabolism [5]: Metabolite_Detected
> 6	4.5	Unstable	O=C(CCCCCc1ccccc1)NO	
> 6	2.5	Unstable	O=C(CCNC(=O)c1ccccc1)NO	
> 6	> 6		O=C(CC(=O)Nc1ccccc1)NO	
> 6	> 6		C[C@H](NCc1ccccc1)C(=O)NO	
> 6	0.58	Unstable	O=C(CNC(=O)c1ccccc1)NO	
> 6	3.6	Unstable	O=C(CNCc1ccccc1)NO	
> 6	> 6		O=C(/C=C/c1ccc(-c2ccccc2)cc1)NO	
> 6	> 6		CC(C(=O)NO)C(=O)NCc1ccc(F)cc1 (centres undefined)	
> 6	> 6		O=C(CCCCCCc1ccccc1)NO	
> 6	> 6		O=C(/C=C/c1ccc(Cl)cc1Cl)NO [CINNAMIC ACID HYDROXAMATE]	
> 6	> 6		CCCCc1nc2cc(/C=C/C(=O)NO)ccc2n1CCN(CC)CC [PRACINOSTAT]	

More lines, now with the values behind:

Structure (SMILES)	half-life at 10 µM [1] [h]	half-life at 10 µM [2] [h]	Stability [3]	also measured
CC(Cc1ccccc1)(C(=O)NO)C(=O)NCc1ccccc1 (centres undefined)	> 6	1.5	Unstable	
O=C(NO)C(Cc1ccccc1)C(=O)NCc1ccccc1 (centres undefined)	> 6	0.8	Unstable	Drug metabolism [4]: Metabolite_Detected; Drug metabolism [5]: Metabolite_Detected
O=C(NO)C1Cc2ccccc2CN1S(=O)(=O)c1ccccc1 (centres undefined)	> 6	0.7	Unstable	
O=C(CCCC1CCCCC1)NO	> 6	0.05		Drug metabolism [4]: Metabolite_Detected; Drug metabolism [5]: Metabolite_Detected
O=C(NO)C(Cc1ccccc1)C(=O)NCc1ccncc1 (centres undefined)	> 6	3.3	Unstable	
O=C(NO)C(Cc1ccccc1)C(=O)NCc1ccc(F)cc1 (centres undefined)			Unstable	
O=C(CC(=O)NCc1ccccc1)NO	> 6	> 6		
O=C(CC12CC3CC(CC(C3)C1)C2)NO	> 6	> 6		
O=C(NO)[C@H](Cc1ccccc1)NS(=O)(=O)c1ccccc1	> 6	0.1	Unstable	
O=C(CC1CCCCC1)NO	> 6	> 6		
O=C(CCC(=O)Nc1ccccc1)NO	2.4	0.43		Drug metabolism [4]: Metabolite_Detected; Drug metabolism [5]: Metabolite_Detected
O=C(NO)C(Cc1ccncc1)C(=O)NCc1ccccc1 (centres undefined)	> 6	4.5	Unstable	
O=C(NO)C1CCN(C(=O)c2ccccc2)C1 (centres undefined)	> 6	> 6		
CC(C)(C(=O)NO)C(=O)NCc1ccccc1	> 6	> 6		
O=C(NO)C(CCc1ccccc1)Cc1ccccc1 (centres undefined)	> 6	> 6		
CC(C(=O)NO)C(=O)NCc1ccccc1 (centres undefined)	> 6	> 6		
CC(C)[C@H](C(=O)NO)N(Cc1ccccc1)S(=O)(=O)c1ccccc1	> 6	> 6		
O=C(N[C@@H](CO)C(=O)NO)c1ccc(-c2ccccc2)cc1	> 6	> 6		

Structure (SMILES)	half-life at 10 µM [1] [h]	half-life at 10 µM [2] [h]	Stability [3]	also measured
CS(=O)(=O)C(CCc1ccccc1)(Cc1ccccc1)C(=O)NO (centres undefined)	> 6	> 6		
O=C(CCNCc1ccccc1)NO	> 6	2.1	Unstable	
CC(CCc1ccccc1)(C(=O)NO)S(=O)(=O)c1ccccc1 (centres undefined)	> 6	> 6		
O=C(CCC12CC3CC(CC(C3)C1)C2)NO	> 6	0.5		Stability [8]: Unstable
O=C(NO)C1(C(=O)NCc2ccccc2)CC1	> 6	> 6		
O=C(CCC1CCCCC1)NO	> 6	0.06		Drug metabolism [4]: Metabolite_Detected; Drug metabolism [5]: Metabolite_Detected
O=C(CNC(=O)Cc1ccccc1)NO	> 6	0.29	Unstable	
O=C(NO)C1(NS(=O)(=O)c2ccccc2)CCOCC1	> 6	> 6		
O=C(NO)C(Cc1ccc2ccccc2c1)C(=O)NCc1ccccc1 (centres undefined)	> 6	0.1	Unstable	Drug metabolism [4]: Metabolite_Detected; Drug metabolism [5]: Metabolite_Detected
O=C(NCC(C(=O)NO)N1CCCCC1)c1ccccc1 (centres undefined)	> 6	0.4	Unstable	
O=C(CNCCc1ccccc1)NO	> 6	0.5	Unstable	
O=C(NO)[C@@H](Cc1ccccc1)N(Cc1ccccc1)S(=O)(=O)c1ccccc1	> 6	> 6		
O=C(NO)[C@H](Cc1ccccc1)NCc1ccccc1	> 6	1.8	Unstable	
O=C(NO)C(CCc1ccccc1)S(=O)(=O)c1ccccc1 (centres undefined)	> 6	> 6		
CC(Cc1ccccc1)(C(=O)NO)C(=O)NCc1ccc(F)cc1 (centres undefined)			Unstable	
CC(=O)Oc1cc2c(s1)CCN(C(C(=O)C1CC1)c1ccccc1F)C2 (centres undefined) [PRASUGREL]				half-life at 1 µM [6]: 0.0167 h
CCOC(=O)[C@H](CCc1ccccc1)N[C@@H](C)C(=O)N1[C@H](C(=O)O)C[C@H]2CCCC[C@@H]21 [TRANDOLAPRIL]				half-life at 10 µM [9]: 0.333 h; half-life at 1 µM [7]: 0.117 h

Reference: ChEMBL document CHEMBL4028870, “Controlling Plasma Stability of Hydroxamic Acids: A MedChem Toolbox” (J Med Chem, 2017)
